Assay outcomes: PubChem, Broad Institute
Wnt bcat act: activators of Wnt/beta-catenin signaling; AID 743398; Wnt/beta-catenin reporter cell assay, activator, plate reader; 300,000 tested, 1.2% active; activation, % at 9.35 µM; in the data active = activation above about 30%, passing the limit was not always enough; inconclusive = no clear call, values can overlap the other calls
esBAF inh: blocks esBAF chromatin remodeling in mouse ES cells | Bmi1-luciferase knock-in reporter, 24 h; 100% = twice the neutral-well signal | reporter increase, % at 12.5 µM | 350,000 tested, 2% active | AID 602393; in the data active = activation above about 40%; inconclusive = no clear call, values can overlap the other calls;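 note: a rise in the Bmi1 reporter signal indicates esBAF inhibition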
Vif imaging: inhibitors of HIV Vif | HEK293T cells, Vif self-association by quenched fluorescence, imaging, 24 h | inhibition, % at 7.49 µM | 340,000 tested, 0.35% active | AID 602346; in the data active = inhibition above about 50%, passing the limit was not always enough; inconclusive = no clear call, values can overlap the other calls; inactive = below about 31%
MITF TRPM1 HTS: activators of MITF-driven TRPM1 promoter activity in SK-MEL-5 cells; SK-MEL-5 TRPM1-promoter luciferase, 24 h; % of positive control, neutral wells = 0; activation, % at 12.5 µM; 300,000 tested, 0.75% active; AID 588334;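 active = mean activation of at least 80% with every replicate also reaching 80%; inconclusive = mean reaches 80% but some replicate falls short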
Xi reactivation: reactivates the inactive X chromosome in mouse fibroblasts; XiGFP mouse fibroblasts, % GFP-positive cells imaging, 3 d; cells co-treated with 5-aza-dC sensitizer; scaled so ellipticine positive control = 100%; activation, % at 7.58 µM; 360,000 tested, 0.055% active; AID 743238;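 active = mean normalized replicate activation at least 10% and every replicate at or above 10%; inconclusive = only one of the two criteria met; inactive = mean below 10% and not all replicates reach 10%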
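Assay system: SV40-immortalized XiGFP fibroblast cells, line 68-5-11; buffer or medium: DMEM plus 5-aza-dC sensitizer; compound: one concentration, pinned; timing: compounds 3 days, fix/stain 15 min at room temperature; benchmarks: positive control ellipticine, 6 µM final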
Numbers stand for hits; . = inactive; ? = inconclusive; / = no result shown; ! = a repeat was not active. Sampled rows, rich in hits. Any-hit rate of the full collection: about 2.6%.

SMILES	Wnt bcat act	esBAF inh	Vif imaging	MITF TRPM1 HTS	Xi reactivation
CC1CCc2c(sc(/N=C/c3ccco3)c2C(N)=O)C1 (centres undefined)	45	/	.	/	.
CN(C)CC(O)c1ccc(C=Cc2ccc(Cl)cc2)cc1 (centres undefined)	?	49	.	.	.
C[C@@H]1CN([C@@H](C)CO)C(=O)c2cc(NC(=O)Nc3ccc4c(c3)OCO4)ccc2O[C@@H]1CN(C)C(=O)Nc1ccc(C(F)(F)F)cc1	/	.	/	/	.
Cc1cccc(NC(=O)CCNC(=O)c2ccc(Br)cc2)c1	.	54	.	.	.
O=C(Nc1ccc2c(c1)OCO2)N[C@@H]1CC[C@@H](CCNC(=O)C2CC2)O[C@@H]1CO	/	.	/	/	.
CC(C)(CO)NC(=O)CCCOc1ccc(Cl)cc1Cl	/	47.9	.	.	/
C[C@H](CO)N1C[C@H](C)[C@@H](CN(C)C(=O)Nc2ccc(F)cc2)OCCCC[C@H](C)Oc2ccc(NC(=O)Nc3ccc4c(c3)OCO4)cc2C1=O	/	50.5	/	/	.
CO[C@H]1CN(C)C(=O)c2cc(NC(=O)c3cccc(F)c3)ccc2OC[C@@H](C)N(C(C)=O)C[C@H]1C	/	.	/	/	.
C[C@@H]1CN([C@@H](C)CO)C(=O)c2cccc(NC(=O)NC3CCCCC3)c2O[C@@H]1CN(C)C(=O)Nc1ccc(C(F)(F)F)cc1	/	.	/	/	.
Cc1ccc(S(=O)(=O)N(C)C[C@H]2OCCCC[C@H](C)Oc3ccc(NS(=O)(=O)c4cccs4)cc3C(=O)N([C@H](C)CO)C[C@H]2C)cc1	/	.	/	/	.
Clc1ccc(-n2nnc(-c3ncc[nH]3)n2)cc1Cl	.	62	/	?	.
CCOC(=O)c1sc(=NC(=O)c2ccccc2Br)n(C)c1C	32	58	.	?	.
COc1cccc(NC(=O)N(C)C[C@H]2Oc3cc(/C=C/c4ccccc4)ccc3S(=O)(=O)N([C@@H](C)CO)C[C@H]2C)c1	/	.	/	/	.
O=C(Nc1ccc(NC(=O)c2cccs2)cc1)c1ccco1	/	48	.	98	/
Cc1ccc(NC(=S)NC(=O)C2CCC2)cc1C	.	84	.	113	.
COC(=O)C(Cc1c[nH]c2ccccc12)NC(=O)c1ccccc1Br (centres undefined)	.	53.0	.	/	.
C[C@H]1CN([C@@H](C)CO)C(=O)c2cc(NC(=O)C3CC3)ccc2O[C@H]1CN(C)CC1CCCCC1	/	.	/	/	.
COc1ccccc1C#Cc1cnc2c(c1)C(=O)N([C@@H](C)CO)C[C@H](C)[C@H](CN(C)CC1CC1)O2	/	/	/	/	.
COc1ccc2c3c([nH]c2c1)[C@@H](CO)N(C(=O)Nc1ccc(F)cc1)CC31CN(C(=O)Nc2c(C)noc2C)C1	/	/	/	/	.
Cc1ccc(NC(=O)c2ccc(C(C)(C)C)cc2)cc1[N+](=O)[O-]	/	/	.	121	.
CC(=O)Nc1c(O)nc(SCC(=O)Nc2ccc(C(C)=O)cc2)[nH]c1=O	.	75.5	.	.	/
CCc1ccc(NC(=O)Nc2cccc(OC)c2)cc1	.	62	.	.	.
O=C1/C(=C/c2ccco2)CCC1C1CCCC1 (centres undefined)	38	.	.	.	.
Cc1nn(-c2ccccc2)c2sc(C(=O)O)cc12	/	.	.	/	/
CCNC(=O)[C@@H]1[C@@H](CO)[C@@H]2Cn3c(ccc(-c4ccccc4F)c3=O)[C@H]1N2CC	/	.	/	/	.
SMILES	Wnt bcat act	esBAF inh	Vif imaging	MITF TRPM1 HTS	Xi reactivation
COC(=O)c1sccc1NC(=O)Nc1cccc(C(C)=O)c1	.	.	.	.	.
Cc1cc2ncn(C(=O)c3ccc4c(c3)OCO4)c2cc1C	.	.	.	.	/
CCOP(=O)(OCC)C(NC(=O)/C=C/c1ccc(OC)cc1)c1ccccc1 (centres undefined)	33.9	/	.	.	.
O=C(c1cc(-c2ccncc2)nc2ccccc12)N1CCN(Cc2ccccc2)CC1	.	.	50.6	.	.
CCOP(=O)(OCC)C(NC(=O)Nc1ccccc1)c1ccccc1 (centres undefined)	.	/	.	.	.
O=c1c(N=Nc2ccccc2)c[nH]n1-c1ccccc1	44.9	.	/	/	.
c1ccc(OCc2nc3ccccc3s2)cc1	/	.	.	/	/
COc1ccc(NC(=S)Nc2cc(C)[nH]n2)cc1Cl	.	.	.	.	.
C[C@H]1CN([C@@H](C)CO)C(=O)Cc2cc(NC(=O)Nc3ccc(F)cc3)ccc2O[C@H]1CN(C)Cc1ccc(C(=O)Nc2ccccc2N)cc1	/	/	/	/	.
CCc1ccc(C(=O)/C=C/c2cnn(C)c2C)s1	.	55	.	/	/
Cn1nccc1-c1ccc(C(=O)NCc2ccc(Cl)cc2)c2occc12	/	80	.	/	/
CC(=O)Nc1ccc(NC(=O)c2ccccc2F)cc1	.	.	.	/	/
CCCC#Cc1ccc2c(c1)[C@@H]1[C@@H](CCN1C(=O)C1CCCCC1)[C@@H](CO)N2	/	/	/	/	.
O=C(CC1CCCCC1)Nc1ccc(-c2ccc3nncn3n2)cc1	.	/	.	.	.
CCN(C(=O)COC(=O)CCOc1ccccc1)c1c(N)n(Cc2ccccc2)c(=O)[nH]c1=O	.	.	.	.	.
CC(C)NC(=O)N(C)C[C@@H]1Oc2ccc(NC(=O)NC3CCCCC3)cc2C(=O)N([C@@H](C)CO)C[C@H]1C	/	.	/	/	.
Cc1c(Cl)cccc1N1C(=O)CC(N(O)c2ccccc2)C1=O (centres undefined)	/	60.4	.	/	/
COc1ccc2c(=O)c(-c3nc(C)cs3)coc2c1	/	/	.	.	/
c1ccc(-c2nc3ccccc3s2)nc1	58.8!	.	.	.	.
COC(=O)c1ccc(NC(=O)C2CC3CCC2C3)cc1 (centres undefined)	.	47	.	98	.
Cc1ccc(C(CC(=O)c2ccco2)SCCO)cc1 (centres undefined)	37	.	.	.	/
COc1ccc(-c2cn[nH]c2C)cc1	.	/	.	/	.
